# Screening results (PubChem)
# Sampled rows, rich in hits. Any-hit rate of the full collection: about 2.1%.
# M5 PAM: CHRM5 positive allosteric modulation; AID 624038; CHO-K1 hM5, Fluo-8 calcium, ACh EC20 PAM; 0% = ACh EC20, 100% = ACh EC100; 360,000 compounds, 0.3% hits; activation, % at 3 µM;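 active means activation above the run cutoff, the mean activation of all test compounds plus 3 SD, cut at about 18% in these data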
# Target sequence (P08912 whole entry, looked up): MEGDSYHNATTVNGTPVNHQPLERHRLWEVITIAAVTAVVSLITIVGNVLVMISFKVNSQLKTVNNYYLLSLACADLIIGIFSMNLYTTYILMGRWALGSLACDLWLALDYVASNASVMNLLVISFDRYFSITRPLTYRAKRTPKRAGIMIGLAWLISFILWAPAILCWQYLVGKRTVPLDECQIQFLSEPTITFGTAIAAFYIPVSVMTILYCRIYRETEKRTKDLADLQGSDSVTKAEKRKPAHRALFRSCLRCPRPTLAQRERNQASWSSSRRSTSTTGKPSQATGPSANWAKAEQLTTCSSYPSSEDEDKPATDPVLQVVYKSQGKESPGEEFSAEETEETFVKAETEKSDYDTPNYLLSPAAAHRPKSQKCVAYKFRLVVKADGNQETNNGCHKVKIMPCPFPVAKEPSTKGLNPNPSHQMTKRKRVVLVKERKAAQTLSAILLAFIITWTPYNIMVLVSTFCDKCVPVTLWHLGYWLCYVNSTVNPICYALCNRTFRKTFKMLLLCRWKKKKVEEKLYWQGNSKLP
#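 system = human M5 receptor in CHO-K1 cells | reagent = EC20 acetylcholine as agonist stimulus | compound dosing = single-point, 3 µM nominal | incubation = Fluo-8 loading 80 min at 37 °C plus 30 min room temperature | detection = Fluo-8 calcium dye fluorescence, kinetic read | benchmarks = low control EC20 acetylcholine (0%), high control EC100 acetylcholine (100%)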
# CHRM1 antagonist: blocks human M1 muscarinic receptor; P11229; CHO-K1 hM1, Fluo-8 calcium fluorescence, ACh EC80 antagonist; inhibition, % at 3 µM; 360,000 compounds, 1.3% hits; AID 588852;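 active means percent inhibition above its own plate's cutoff, namely the mean of that plate's compound wells plus 3 SD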;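 further: peak over basal fluorescence ratio during 140 s after agonist addition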
# CHRM5 antagonist: antagonists of human muscarinic M5 receptor (CHRM5) | 360,000 compounds, 0.59% hits | inhibition, % at 3 µM | P08912 | CHO-hM5 cells, Fluo-8 calcium fluorescence, ACh EC80;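 active means inhibition above a per-plate cutoff, the mean of that plate's test compounds plus 3 SD, cut at about 27% in these data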
# M1 ag: agonists of human M1 muscarinic receptor. CHO-K1 hM1, Fluo-8 calcium fluorescence, agonist mode; 0% DMSO, 100% acetylcholine EC100. 360,000 compounds, 0.33% hits. activation, % at 3 µM. P11229;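 active means activation above the run's mean compound activation plus 3 SD, cut at about 16% in these data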;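 further: peak over basal fluorescence ratio within a 140 s kinetic read after compound addition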
# M5 ag: agonists of human muscarinic M5 receptor (CHRM5); CHO-K1 hM5 cells, Fluo-8 calcium fluorescence; 0% DMSO wells, 100% maximal acetylcholine response; activation, % at 3 µM; 360,000 compounds, 0.19% hits; AID 624037;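 active means activation above the run's mean over test compounds plus 3 SD, cut at about 23% in these data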;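 further: signal is peak over basal fluorescence ratio across the kinetic read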
# M1 PAM: positive allosteric modulators of human M1 muscarinic receptor. CHO-K1 hM1, Fluo-8 calcium fluorescence, ACh EC20; 0% = ACh EC20, 100% = maximal ACh. activation, % at 3 µM. 360,000 compounds, 0.088% hits; in the data active means activation above about 19%, passing the limit was not always enough
# A number is an active result; 0 = inactive.
SMILES,M5 PAM,CHRM1 antagonist,CHRM5 antagonist,M1 ag,M5 ag,M1 PAM
CCOc1ccc(NS(=O)(=O)c2cc3c(cc2C)N(C)CCO3)cc1,0,0,0,0,0,0
CC(=O)Nc1ccc(-n2c(=O)c3ccccc3c3ccccc3c2=O)cc1,0,0,0,0,0,0
CCC(=O)N(Cc1cc(=O)[nH]c2ccccc12)c1cccc(C)c1,0,65.3,0,0,0,0
COC(=O)Cc1ccc(OC2(C)CCN(Cc3ccc(-c4ccccn4)cc3)C2)cc1 (configuration not stated),0,59,0,0,0,0
COc1cccc(CN2CCNC(=O)C2CC(=O)NCCc2cccc(C)n2)c1OC (configuration not stated),0,0,0,0,0,0
Cc1ccc(C(=O)N2CCC3(CC2)Oc2ccc(F)cc2C(=O)C32CC(c3cccnc3)=NO2)s1 (configuration not stated),0,0,0,0,0,0
Cc1ccc(NS(=O)(=O)c2c(C)[nH]c(C)c2C(=O)N2CCCC2)cc1Cl,32,0,0,0,0,0
CC(C)C(NC(=O)CCN1C(=O)c2ccccc2C1=O)c1ccccc1 (configuration not stated),0,0,0,0,0,0
CCOc1ccc(CN2CCC(Cc3ccccc3)CC2)cc1,0,58,0,0,0,0
Cc1ccccc1C(=O)Nc1ccccc1-c1nnn(CC(=O)Nc2ccc3c(c2)OCCO3)n1,0,0,0,0,0,0
CC(=O)c1cc2cccc(OC3(C)CCN(Cc4ccc(-c5ccccn5)cc4)C3)c2o1 (configuration not stated),0,35,0,0,0,0
Cc1c(Cl)cccc1NC(=S)NCc1ccccc1Cl,0,0,0,0,0,0
O=C(Nc1ccccc1)Nc1ccc(Br)cc1F,0,46,28,0,0,0
Cc1ccc(NC(=O)Nc2ccc3c(c2)N(C)C(=O)CS3)cc1C,0,32,0,0,0,0
COc1ccc(C2N=C(c3ccccc3)NO2)cc1OC (configuration not stated),0,0,0,0,0,0
COC(=O)c1cc(C#N)c(SCc2ccccc2)nc1C,0,0,0,0,0,0
CCc1nc2ccc(C(=O)Nc3cccc(OCC(=O)N(C)C)c3)cn2c1N(C)C(=O)c1ccncc1,0,0,0,0,0,0
CNC(=O)C1CC(=O)N/C(=N/N=C(\C)c2cccs2)S1 (configuration not stated),0,0,0,0,0,0
Cc1ccc(S(=O)(=O)NC(=O)NCCCCNC(=O)NS(=O)(=O)c2ccc(C)cc2)cc1,21,0,0,0,0,0
C[C@H](O)[C@@H]1CN2CCc3c([nH]c4ccccc34)[C@@H]2C[C@@H]1N(C)Cc1cc(Cl)cc(Cl)c1,0,0,0,33,0,0
CC(C)(C)OC(=O)NCC12C=CC(O1)C1C(=O)N(Cc3ccccc3)C(=O)C12 (configuration not stated),0,0,0,0,0,0
CS(=O)(=O)N(CC(=O)N1CCCC1)c1cccc(Cl)c1,28,0,0,0,0,0
O=C(CN1C(=O)/C(=C/c2ccc(Cl)cc2)SC1=S)NC1C=CS(=O)(=O)C1 (configuration not stated),0,0,0,0,0,0
N#C/C(=C/c1cccc(O)c1)C(=O)NCc1ccc(Cl)cc1,0,28.1,0,17.4,0,0
Cc1cccc(C(=O)Nc2cccc(S(=O)(=O)NCc3ccco3)c2)c1,0,0,0,0,0,0
SMILES,M5 PAM,CHRM1 antagonist,CHRM5 antagonist,M1 ag,M5 ag,M1 PAM
Cc1occc1C(=O)Nc1c(F)c(F)c(F)c(F)c1F,18,0,0,0,0,0
CCOC(=O)c1oc2ccc(CNC3CCCCC3)c(Cl)c2c1C,0,75.8,0,0,0,0
O=C1N2CCCc3cccc(c32)C12Nc1ccccc1S2 (configuration not stated),0,0,0,0,0,0
O=C1CCCN1CCCNc1nc(NCc2cccs2)nc2ccsc12,0,68,0,69,41,0
CN(C)CCN(Cc1ccc(Cl)cc1)c1ccccn1,0,0,0,0,0,0
CCN(CC)C(=O)Cn1nc(-c2ccncc2)nc1SCC(=O)Nc1ccc(OC)cc1,0,0,0,0,0,0
COc1ccc(-c2cc(C(=O)Nc3c(F)cc(F)cc3Br)no2)cc1,0,0,0,0,0,0
Oc1c(Cl)cc(Cl)cc1CNc1ccccn1,0,0,0,0,0,0
CCN=C(Nc1ccc2c(c1)OCO2)SC1CC(=O)N(c2ccccc2F)C1=O (configuration not stated),0,0,0,0,0,0
CCN(CC)CCOC(=O)c1c(C)oc2ccc(OC)cc12,0,25,0,0,0,0
Cn1nc(C(=O)Nc2ccc3c(c2)OCO3)c2ccccc2c1=O,0,0,0,0,0,27
CCCc1nc2c3ccccc3ccn2c1Cc1cccc(F)c1,0,56,47,0,0,0
C=CCC(CC=C)(NC(=O)c1ccccc1C)c1ccccc1,41,0,0,0,0,0
Cc1ccc(-c2nc(CS(=O)CC(=O)NCc3ccccc3)c(C)o2)cc1 (configuration not stated),0,0,0,0,0,24.0
Cc1ccccc1COC(=O)CCCC1=NS(=O)(=O)c2ccccc2N1,0,0,0,23,0,0
CCOC(=O)C1CCCN(Cc2ccccc2OCC)C1 (configuration not stated),0,0,0,0,0,0
Cc1ccc2nsnc2c1S(=O)(=O)NCc1ccncc1,0,0,0,0,0,0
CN(C)CCCN1c2ccccc2Sc2ccc3ccccc3c21,0,82.1,55.4,0,0,0
Cc1ccc(C(C)C)cc1NC(=O)Nc1ccc([N+](=O)[O-])cc1,0,0,28,0,0,0
O=CN1CCN(c2ncnc3c2nnn3Cc2c(F)cccc2Cl)CC1,0,0,0,0,0,0
CC(C)CNc1oc(-c2ccc(F)cc2)nc1C#N,0,0,0,0,0,0
Cc1nc2ccccc2cc1OCc1ccc(Cl)cc1,0,22,30,0,0,0
Cc1cccc(NC(=S)NC(=O)Cc2ccccc2)c1C,0,0,0,16.9,0,0
CC(C)(CO)NCc1cc(Br)ccc1OCc1ccccc1,0,0,0,0,0,0
CCC1CCCCN1CCNC(=O)C1CCN(S(=O)(=O)c2c(C)noc2C)CC1 (configuration not stated),0,48.2,0,0,0,0
Cc1ccc(NC(=O)COC(=O)CCCC2=NS(=O)(=O)c3ccccc3N2)cc1C,0,0,0,0,0,0
O=C(Nc1cccc(Cl)c1)Nc1cc(S(=O)(=O)N2CCCCC2)ccc1Cl,0,25.3,29.5,0,0,0
